We go through 8 compounds from ChEMBL document CHEMBL1124982, “Chemistry and structure-activity relationships of C-17 unsaturated 18-cycloalkyl and cycloalkenyl analogues of enisoprost. Identification of a promising new antiulcer prostaglandin” (1990).

For test [1], the system named is Canis familiaris. As to the kind of experiment: Tested for gastric antisecretory activity in dogs by intrapouch administration. To be noted: Canis lupus familiaris, Stomach. The format is functional. The procedure, abridged:
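Adult female beagles (6–11 kg) with Pavlov pouches; after a 30-min basal collection, drug given into the pouch via Thomas cannula in pH 7.4 isoosmotic phosphate buffer with up to 20% ethanol. Fed 10–12 oz canned food 30 min later. Gastric juice collected at 30-min intervals for 4 h; acid output = volume × acidity. Percent reduction from control over 2–5 doses, 2–7 dogs/dose. ED50 by linear regression, 95% limits by Fieller's method.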

The test system of test [2] is Rattus norvegicus. Briefly: Tested for diarrheal side effects in rats by intragastric administration. To be noted: po. It is filed as functional. In short, it runs like this: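 Adult male Charles River rats (210–230 g), individually housed, fasted 24 h with water ad libitum. Logarithmically graded prostaglandin doses given orally, N = 6–12 per group. Diarrhea scored all-or-none for 8 h after dosing. ED50 and 95% confidence intervals by logistic regression.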

Each structure is given as a SMILES string. Some results are limits rather than exact numbers.

Turning to `COC(=O)CC/C=C\CC[C@H]1C(=O)C[C@@H](O)[C@@H]1/C=C/C[C@@](C)(O)/C=C/C1=CCCCC1`, the ED50 (usually the dose that gives a 50% effect, or the effect in half of the subjects) in test [1] is 0.3 µg/kg; in test [2], over 3160 µg/kg.
For the compound `COC(=O)CC/C=C\CC[C@H]1C(=O)C[C@@H](O)[C@@H]1/C=C/C[C@@](C)(O)C#CC1=CCCC1`, the 50% effective dose (ED50) is 2.8 µg/kg in test [1] and over 3160 µg/kg in test [2].
Regarding `COC(=O)CC/C=C\CC[C@H]1C(=O)C[C@@H](O)[C@@H]1/C=C/C[C@@](C)(O)/C=C/C1=CCCC1`, the ED50 is 0.02 µg/kg in test [1] and over 3160 µg/kg in test [2].
On to `COC(=O)CC/C=C\CC[C@H]1C(=O)C[C@@H](O)[C@@H]1/C=C/C[C@@](C)(O)/C=C/C1CC1`, for which the figures for the median effective dose (ED50) in test [1] and in test [2] were 0.1 µg/kg and 402 µg/kg, respectively.
On to `COC(=O)CC/C=C\CC[C@H]1C(=O)C[C@@H](O)[C@@H]1/C=C/CC(C)(O)CCC1=CCCC1` (stereo partly specified), for which the ED50 in test [1] was 0.1 µg/kg; in test [2], 1180 µg/kg.
On to `COC(=O)CC/C=C\CC[C@H]1C(=O)C[C@@H](O)[C@@H]1/C=C/C[C@@](C)(O)/C=C/C1CCC1`, for which the 50% effective dose (ED50) came out at 0.05 µg/kg in test [1] and 530 µg/kg in test [2].
On to `COC(=O)CC/C=C\CC[C@H]1C(=O)C[C@@H](O)[C@@H]1/C=C/C[C@@](C)(O)/C=C/C1(C)CC1`, for which the ED50 in test [1] worked out at 0.02 µg/kg; in test [2], 1340 µg/kg.
Turning to `COC(=O)CC/C=C\CC[C@H]1C(=O)C[C@@H](O)[C@@H]1/C=C/C[C@@](C)(O)/C=C/C1CCCC1`, the 50% effective dose (ED50) in test [1] amounted to 0.3 µg/kg; in test [2], 1950 µg/kg.
